Kir21 inh = blocks the mouse Kir2.1 inward-rectifier potassium channel; P35561; HEK293-Kir2.1, FluxOR thallium flux fluorescence; hits give low values; B-score at 10 µM; actives 0.85% (n = 310,000); AID 1672;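 active means fluorescence ratio B-score at or below minus 3 SD of library scores, with starting-brightness B-score within 2 SD, cut at about -4.2 in these data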;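 further: channel flux triggered by added potassium and thallium sulfate stimulus; B-score of peak minus minimum fluorescence over baseline after thallium stimulus; more negative B-score means stronger Kir2.1 block with less thallium influx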
hERG protect = compounds protecting human hERG from proarrhythmic drug block. AID 1511. activation (rescue from dofetilide block), less the hit threshold, % at 10 µM. actives 0.51% (n = 310,000). Q12809. CHO-hERG, FluxOR thallium flux, dofetilide IC70 present;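 active means activation above the mean of controls blocked by dofetilide plus 5 SD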;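 further: thallium influx through hERG after potassium depolarization seen as dye fluorescence rise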
KCNK3 block = human KCNK3 channel inhibition, primary screen; CHO-KCNK3 thallium flux, FluxOR fluorescence; hits give low values; B-score at 10 µM; actives 0.84% (n = 340,000);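 active means B-score under library mean minus 4 SD, starting fluorescence ratio at most library mean plus 5 SD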;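 further: more negative B-score means stronger inhibition of thallium flux through KCNK3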
Target sequence (O14649 whole entry, looked up): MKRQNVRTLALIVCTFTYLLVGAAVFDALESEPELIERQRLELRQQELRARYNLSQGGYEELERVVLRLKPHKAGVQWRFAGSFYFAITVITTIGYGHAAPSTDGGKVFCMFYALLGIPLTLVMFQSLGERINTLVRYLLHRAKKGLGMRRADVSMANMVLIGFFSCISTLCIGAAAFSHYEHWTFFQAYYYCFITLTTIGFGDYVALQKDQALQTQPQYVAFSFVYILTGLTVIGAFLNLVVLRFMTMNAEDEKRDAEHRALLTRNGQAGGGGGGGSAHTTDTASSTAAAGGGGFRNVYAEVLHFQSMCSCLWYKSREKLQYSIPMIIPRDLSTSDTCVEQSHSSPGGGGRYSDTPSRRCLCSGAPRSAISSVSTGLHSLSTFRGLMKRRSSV
KCNQ1 act = potentiates or activates the human KCNQ1 potassium channel. P51787. CHO-K1 KCNQ1, thallium flux FluxOR fluorescence; hits give high values. B-score at 10 µM. actives 0.35% (n = 310,000);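 active means fluorescence ratio B-score, a plate-corrected score, at least three library SD, with initial intensity B-score within 5 SD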
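Doses: Single concentration per compound, DMSO matched to controls | Test system: KCNQ1-transfected CHO-K1 cells | Timing: 90 min dye loading and 20 min compound exposure, both at room temperature | Measured by: Kinetic FluxOR thallium fluorescence, 10-s 1-Hz baseline, 110-s post-stimulus read | Medium: Assay buffer with matched DMSO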
KCNQ1 inh = blocks the human KCNQ1 potassium channel; P51787; CHO-K1 KCNQ1, FluxOR thallium flux fluorescence; hits give high values; B-score at 10 µM; actives 1.3% (n = 310,000); AID 2642;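 active means compounds whose thallium flux B-score, printed positive for inhibition, exceeds three library SD while starting fluorescence stays within three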;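 further: channel opened by potassium depolarization with thallium stimulus after 20 min compound exposure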
KCNK9 inh-1 = human KCNK9 channel inhibition | Q9NPC2 | HEK293 KCNK9, FluxOR thallium flux fluorescence; hits give low values | B-score at 10 µM | actives 1.2% (n = 310,000) | AID 488922;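 active means ratio B-score over 3 SD below the library mean, with starting fluorescence within 5 SD of its mean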;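 further: negative B-score means less thallium flux so channel inhibition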
hERG inh = hERG (human) inhibition as Kir2.1 counter-screen; shares compounds with Kir21 inh; hERG-expressing cells, thallium flux; inhibition, % at 10 µM; actives 20% (n = 320);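 further: host cells are CHO cells stably expressing hERG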
KCNK9 inh-2 = selectivity of Kir2.1 inhibitors: effect on human KCNK9 | shares compounds with Kir21 inh | KCNK9-expressing cells, ion flux inhibition | inhibition, % at 10 µM | actives 5% (n = 320)
Kir21 ephys inh = mouse Kir2.1 inward rectifier channel inhibition | shares compounds with Kir21 inh | AID 463252 | inhibition, % at 25 µM | Kir2.1 cells, automated patch-clamp current inhibition | actives 71% (n = 320)
Active calls of the source: *; i = inactive; x = no result given. The list is not random: actives were taken first. Their share in the collection is about 3.8%. Unless noted, how the calls were made is not given here.

SMILES	Kir21 inh	hERG protect	KCNK3 block	KCNQ1 act	KCNQ1 inh	KCNK9 inh-1	others
Cc1ccc(-c2nc(CSc3nc4ccccc4c(=O)n3C)cs2)cc1	0.39	-6.8	i	i	i	i
Cc1ccc(NC(=O)N2CCCN(Cc3ccc(F)cc3)C2)cc1C	-5.4*	-13.9	i	i	i	i
Nc1nc(C2CC2)c(Sc2sc(N)nc2C2CC2)s1	-8.2*	-7.9	i	i	i	i	hERG inh=i;KCNK9 inh-2=i;Kir21 ephys inh=6.1%*
CC1(C)NC(=O)N(CCOCCOc2c(Cl)cc(Cl)cc2Cl)C1=O	1.6	-21.3	i	i	i	i
CCCCn1c(N)c(N(Cc2ccccc2)C(=O)COc2ccccc2F)c(=O)[nH]c1=O	x	x	i	x	x	x
COc1ccc(CN2[C@@H](CC(=O)O)c3ccccc3S2(=O)=O)cc1	0.04	6.7*	i	i	i	i
COc1ccc(Cl)cc1N1C(=NC(=O)C2CCCCC2)SC2CS(=O)(=O)CC21 (centres undefined)	0.09	-4.2	i	i	i	i
CCN(CC)P(=O)(Nc1ccccc1Br)c1ccc(N(C)C)cc1NC(=O)c1ccco1 (centres undefined)	0.78	0.9	i	i	i	i
Cc1c(Cl)cccc1NC(=O)CC1Oc2ccccc2NC1=O (centres undefined)	0.27	0.3	i	i	i	i
COc1ccc(S(=O)(=O)N2CCc3ccccc32)cc1OC	-6.19*	-10.1	i	i	i	i	hERG inh=i;KCNK9 inh-2=i;Kir21 ephys inh=24.1%*
COc1ccc(NC2=NCC(Cc3ccc(Br)cc3)S2)cc1 (centres undefined)	-2.04	-20.3	i	i	i	i
CCc1cc2c(CN3CCN(Cc4ccccc4)CC3)cc(=O)oc2cc1O	-5.97*	-6.4	i	i	i	i	hERG inh=i;KCNK9 inh-2=i;Kir21 ephys inh=i
CC(NC(=O)COC(=O)[C@@H]1CCCN1S(=O)(=O)c1ccccc1F)C12CC3CC(CC(C3)C1)C2 (some centres undefined)	0.05	-11.5	i	i	i	-6.84*
COc1ccc(N2CCN(c3ncnc4scc(-c5ccc(C)cc5)c34)CC2)cc1	1.64	-3.6	i	i	i	-7.87*
O=C(COC(=O)c1cc(=O)[nH]c2ccccc12)NCCc1ccccc1	x	x	i	x	x	x
Cc1nn(CC(=O)Nc2ccc(N3CCOCC3)cc2)c(C)c1Cl	-0.37	-9.2	i	i	i	i
Cc1ccc(-c2nc(SCC(=O)N(C)c3c(N)n(Cc4ccccc4)c(=O)[nH]c3=O)n[nH]2)cc1	1.08	-5.4	i	i	i	i
CCOC(=O)c1c(C)[nH]c(C)c1C(=O)COC(=O)c1c(OC)cccc1OC	0.54	-7.5	i	i	i	i
Cc1ccc(C(=O)N/C(=C\c2ccc(-c3ccc(Br)cc3)o2)C(=O)NCCCN(C)C)cc1	-10.5*	-32.9	i	i	8*	i	hERG inh=77.0%*;KCNK9 inh-2=i;Kir21 ephys inh=i
Cc1cc(C(=O)OCC(=O)c2cccs2)ccc1[N+](=O)[O-]	x	x	i	x	x	x
CCc1nc(C)cn1S(=O)(=O)c1cc(Br)ccc1OC	-8.91*	-13.9	i	i	i	i	hERG inh=i;KCNK9 inh-2=i;Kir21 ephys inh=64.2%*
Clc1ccc(C2Nc3cccc4cccc(c34)N2)cc1	-1.51	-5.4	i	i	i	i
COC(=O)C1=C(C)NC2=C(C(=O)CCC2)C1c1ccsc1 (centres undefined)	0.1	0.3	x	i	i	i
O=S(=O)(Nc1ccccc1N1CCOCC1)c1ccc(F)c(Cl)c1	-12.3*	-3.4	i	i	i	i	hERG inh=i;KCNK9 inh-2=i;Kir21 ephys inh=2.6%*
Clc1ccc(OCCOCCNCc2ccccc2)cc1Cl	-8.65*	-11.1	i	i	i	i	hERG inh=51.0%*;KCNK9 inh-2=i;Kir21 ephys inh=42.3%*
SMILES	Kir21 inh	hERG protect	KCNK3 block	KCNQ1 act	KCNQ1 inh	KCNK9 inh-1	others
CCOc1cc(N2CCOCC2)c(OCC)cc1NC(=O)C(NC(=O)c1c(F)cccc1F)C(C)C (centres undefined)	x	x	i	x	x	x
CCN(CC)CCNC(=O)COc1ccc(OC)cc1	0.04	-7.0	i	i	i	i
CCN(CC)C1=N/C(=C\c2ccco2)C(=O)N1c1ccccc1	0.8	-12.3	i	i	i	i
C=CCc1cc(Cl)ccc1OCCOCCNC(C)CC (centres undefined)	-7.04*	-13.6	i	i	i	i	hERG inh=i;KCNK9 inh-2=i;Kir21 ephys inh=42.2%*
NC(=O)c1ccc(/C=N/O)[n+](Cc2ccccc2)c1	-2.39	-4.2	i	i	i	i
CCOC(=O)c1c(C)oc2ccc(OCC(N)=O)cc12	-1.34	-1.8	i	i	i	i
COc1ccc(Br)cc1S(=O)(=O)N1CC(C)OC(C)C1 (centres undefined)	-6.23*	-9.9	i	i	i	i	hERG inh=i;KCNK9 inh-2=i;Kir21 ephys inh=26.5%*
CCOC(=O)C1=NN(C(=O)c2cccc(Br)c2)C(O)(C(C)(C)C)C1 (centres undefined)	1.3	50.7*	x	66*	i	i
C=CCc1cccc(Cl)c1OCCCNC1CCCC1	-4.15	-4.2	i	i	i	i
CCCN1CCC(NC23CC4CC(CC(C4)C2)C3)CC1	-9.82*	-6.9	x	i	i	i	hERG inh=i;KCNK9 inh-2=i;Kir21 ephys inh=41.1%*
O=C(Nc1ccc(Cl)cc1)N1CCC(c2nc(-c3cccs3)no2)CC1	-0.57	-11.6	i	i	6*	i
COc1cc(OC)c(OC)cc1CNc1cc(C)ccc1OC	-5.83*	-7.0	i	i	i	i	hERG inh=i;KCNK9 inh-2=i;Kir21 ephys inh=28.7%*
Cc1ccc2nc(CCCc3nc4ccc(C)cc4[nH]3)[nH]c2c1	-8.55*	-8.9	i	i	i	i	hERG inh=i;KCNK9 inh-2=i;Kir21 ephys inh=i
CCCCN1C(=O)C(=Nc2cccc3cnccc23)c2ccccc21	-7.46*	-13.7	i	i	i	-7.18*	hERG inh=i;KCNK9 inh-2=i;Kir21 ephys inh=i
CCOc1ccc(-c2c[n+]3c(n2-c2ccccc2)CCCCC3)cc1	-0.79	-20.1	i	i	7*	i
COc1cc(OC)nc(Oc2cc(C=O)ccc2OC)n1	0.04	-13.1	i	i	i	i
COc1cc(OC)c(OC)cc1CCC(C)NCCC(c1ccccc1)c1ccccc1 (centres undefined)	-11.2*	-21.4	i	i	i	i	hERG inh=68.0%*;KCNK9 inh-2=i;Kir21 ephys inh=5.1%*
CC(=O)Nc1ccc(NC(=O)COC(=O)C2(c3ccc(Cl)cc3)CCCC2)cc1	-0.33	-3.7	i	i	i	i
NC(=O)c1cc(S(=O)(=O)N2CCN(c3ccc([N+](=O)[O-])cc3)CC2)cs1	-1.63	-9.5	i	i	7*	i
